Data from ChEMBL document CHEMBL1681680, “Synthesis of chroman aldehydes that inhibit HIV” (Bioorg Med Chem Lett, 2011).

Key:
[1] = Cytotoxicity against human HeLa37 cells assessed as cell viability by ATPLite assay; type: functional; conditions: for CC50: Homo sapiens, HeLa37, read-out: LC50 (the source's name)
Summary of the method: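 HeLa37 cells plated and dosed as in the infectivity assay, compounds up to 100 μg/mL, DMSO ≤0.5%. A separate DMSO dose-response (0.05–0.5%) was run, and its effect on viability was subtracted. LC50 and LC90 taken from dose-response. Triplicates, three independent experiments.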

[2] = test system: Human immunodeficiency virus 1; assay: Antiviral activity against HIV1 NL4-3 infected in human HeLa37 cells assessed as inhibition of viral infectivity after 40 hrs by single round infectivity assay; type: functional, organism-based; conditions: Human immunodeficiency virus 1, NL4-3, HeLa37, 40 h
Summary of the method: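 HIV-1 NL4-3 and compound mixed, then added to HeLa37 cells (5×10^4 cells/well) at MOI ~0.005. Infection maintained 40 h. Cells fixed in 75% acetone/25% water and immunostained with human anti-HIV antisera. HIV antigen-positive cells counted and normalized to controls at the same DMSO level (DMSO ≤0.5%). IC50 and IC90 taken from dose-response curves. Triplicates, three independent experiments.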

SMILES	LC90 [1]	CC50 [1]	IC50 [2]	IC90 [2]
CC(=O)c1c(O)c(C=O)c2c(c1O)CCC(C)(C)O2	258 µM	145 µM	30.2 µM	85 µM
CC(=O)c1c(O)c2c(c(C(C)=O)c1O)OC(C)(C)CC2		> 100 µM	> 100 µM	> 100 µM
CC(=O)c1c(O)c(C=O)c(O)c2c1OC(C)(C)CC2		> 100 µM	39.8 µM	85.6 µM
CC1(C)CCc2c(O)c(C=O)c(O)c(C=O)c2O1		> 100 µM	77.3 µM	> 100 µM
COc1c(C=O)c(OC)c(C(C)=O)c2c1CCC(C)(C)O2		> 100 µM	55.3 µM	> 100 µM
CC(=O)c1c(O)c(C=O)c2c(c1O)C=CC(C)(C)O2		> 100 µM	34.6 µM	98.2 µM
CC1(C)CCc2c(O)c(C(=O)CC(=O)c3ccccc3)c(O)c(C=O)c2O1		84.2 µM	40.7 µM	86.6 µM
